These results are taken from ChEMBL document CHEMBL1817613, “Antitumor actinopyranones produced by Streptomyces albus POR-04-15-053 isolated from a marine sediment” (J Nat Prod, 2011).

Where a name gives a salt, the structure may show the parent alone. Active and inactive are the calls of the source. The calls are words filed in the database; no cut-off is given here.

The target of assay [1] is T1, Epidermal growth factor receptor (Homo sapiens, UniProt P00533). Put plainly: Inhibition of EGFR autophosphorylation in human HeLa cells preincubated for 30 mins prior to EGF stimulation by Western blotting. The assay is classed as cell-based. The procedure, abridged:
(§1)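 Cells preincubated 30 min with vehicle, AG1478 or compound, then treated with EGF for 10 min. Lysed on ice 15 min in Tris-HCl pH 7.5/NaCl/NP-40/EDTA buffer with protease inhibitors, cleared at 14000g for 30 min at 4 °C. Equal extract amounts run on SDS-PAGE and blotted to PVDF. Probed for phospho-EGFR, phospho-ERK and phospho-JNK, then reprobed for total ERK and JNK.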

The test system of assay [2] is HeLa. Put plainly: Effect on total ERK2 level in human HeLa cells preincubated for 30 mins prior to EGF stimulation by Western blotting. It counts as functional, cell-based. The procedure, abridged: as §1
Assay [3] deals with HeLa. Kind of assay: Effect on total JNK1 level in human HeLa cells preincubated for 30 mins prior to EGF stimulation by Western blotting. It counts as functional, cell-based. The procedure, abridged: as §1
A general note: Immunoblotting shows a protein as a band on a membrane.

In assay [4] the test system is HT-29. Kind of assay: Antitumor activity against human HT-29 cells after 72 hrs by SRB assay. It counts as functional. The following applies: HT-29, 72 h. The procedure, abridged: (§2)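 Cells kept in RPMI with 10% fetal calf serum, 2 mM L-glutamine, penicillin/streptomycin, 37 °C, 5% CO2. Triplicate cultures exposed 72 h to 10 concentrations from 10 to 0.0026 μg/mL. Fixed in 1% glutaraldehyde, stained with 0.4% SRB for 30 min, dye extracted in 10 mM Trizma base, absorbance at 490 nm. Doxorubicin positive control. GI50, TGI and LC50 interpolated from nonlinear-regression dose-response curves (mean ± SD).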
Background: Sulforhodamine B stains cellular protein and so reports cell mass.

In assay [5] the target is T1, Epidermal growth factor receptor. Kind of assay: Inhibition of EGFR-induced ERK phosphorylation in human HeLa cells preincubated for 4 hrs prior to EGF stimulation by Western blotting. It counts as cell-based. The procedure, abridged:
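Cells preincubated 4 h with vehicle, AG1478 or compound before a 10 min EGF treatment. Lysates cleared at 14000g for 30 min at 4 °C, resolved by SDS-PAGE and blotted to PVDF. Probed for phospho-ERK and reprobed for total ERK.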

The target is the same in assay [6]. Kind of assay: Inhibition of EGFR-induced ERK phosphorylation in human HeLa cells preincubated for 30 mins prior to EGF stimulation by Western blotting. The assay is classed as cell-based. The procedure, abridged:
as §1

Assay [7] relates to MDA-MB-231. Kind of assay: Antitumor activity against human MDA-MB-231 cells after 72 hrs by SRB assay. The following applies: MDA-MB-231, 72 h. The assay is classed as functional. The procedure, abridged: as §2
The target in assay [8] is HIF-1alpha (Homo sapiens). Kind of assay: Inhibition of HIF1alpha activation in human HeLa cells stimulated with deferoxamine by luciferase reporter gene assay.
Assay [9] addresses T1, Epidermal growth factor receptor. Put plainly: Inhibition of EGFR-induced AP1 activation in human HeLa cells preincubated for 1 hr prior to EGF stimulation by luciferase reporter gene assay. The assay is classed as cell-based. In general terms: Reporter assays use an easily measured gene product as a stand-in for the process of interest.
Assay [10] concerns the target beta-catenin (Homo sapiens). Kind of assay: Inhibition of beta-catenin activation in human SW480 cells by luciferase reporter gene assay.
The test system of assay [11] is A549. Put plainly: Antitumor activity against human A549 cells after 72 hrs by SRB assay. It counts as functional. Conditions: A549, 72 h; for CC50: read-out: LC50 (the source's name). The procedure, abridged: as §2
The target in assay [12] is T1, Epidermal growth factor receptor. Put plainly: Inhibition of EGFR-induced JNK1 phosphorylation in human HeLa cells preincubated for 30 mins prior to EGF stimulation by Western blotting. It counts as cell-based. The procedure, abridged:
as §1

T1 sequence (P00533 whole entry): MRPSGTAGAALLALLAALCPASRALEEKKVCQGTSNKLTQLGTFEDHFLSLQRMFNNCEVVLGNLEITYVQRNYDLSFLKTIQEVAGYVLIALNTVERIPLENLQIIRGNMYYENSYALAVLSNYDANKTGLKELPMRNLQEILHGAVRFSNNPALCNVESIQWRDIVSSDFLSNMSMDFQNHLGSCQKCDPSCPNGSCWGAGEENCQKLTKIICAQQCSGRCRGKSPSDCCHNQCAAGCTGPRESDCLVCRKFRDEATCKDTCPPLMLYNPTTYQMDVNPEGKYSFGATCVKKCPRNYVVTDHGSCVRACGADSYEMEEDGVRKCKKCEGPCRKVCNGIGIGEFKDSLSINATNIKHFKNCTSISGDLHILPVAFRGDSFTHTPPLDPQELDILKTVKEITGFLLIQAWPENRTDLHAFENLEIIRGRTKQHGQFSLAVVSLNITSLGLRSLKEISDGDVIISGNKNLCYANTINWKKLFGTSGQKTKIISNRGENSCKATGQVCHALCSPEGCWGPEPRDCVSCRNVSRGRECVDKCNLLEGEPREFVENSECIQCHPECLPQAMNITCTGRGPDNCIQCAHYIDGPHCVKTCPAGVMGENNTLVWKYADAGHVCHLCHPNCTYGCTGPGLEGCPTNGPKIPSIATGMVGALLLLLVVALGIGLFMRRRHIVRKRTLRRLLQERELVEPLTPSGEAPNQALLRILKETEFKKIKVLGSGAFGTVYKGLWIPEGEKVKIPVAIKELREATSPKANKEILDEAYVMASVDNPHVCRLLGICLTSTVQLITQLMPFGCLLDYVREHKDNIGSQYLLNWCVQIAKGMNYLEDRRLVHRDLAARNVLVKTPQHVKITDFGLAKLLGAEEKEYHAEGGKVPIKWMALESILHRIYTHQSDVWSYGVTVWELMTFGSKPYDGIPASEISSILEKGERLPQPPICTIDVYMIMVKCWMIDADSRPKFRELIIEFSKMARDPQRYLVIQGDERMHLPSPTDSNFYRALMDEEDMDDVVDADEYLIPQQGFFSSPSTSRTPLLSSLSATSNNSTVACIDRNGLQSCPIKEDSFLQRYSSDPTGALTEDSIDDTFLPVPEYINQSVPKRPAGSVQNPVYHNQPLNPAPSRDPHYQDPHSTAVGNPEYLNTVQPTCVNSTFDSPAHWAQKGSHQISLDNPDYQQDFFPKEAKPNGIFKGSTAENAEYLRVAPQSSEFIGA

On to `C/C=C(\C)[C@H](O)[C@H](C)/C=C(C)/C=C/CC(C)/C=C/c1oc(OC)c(C)c(=O)c1C` (some centres not stated), for which the inhibition entry in [1] was “inactive”. Moreover, the result in assay [2] and in assay [3] was inactive. The values for the GI50 in assay [4], in assay [7] and in assay [11] were 10800 nM, 10500 nM and 5000 nM, respectively. The same compound had an LC50 in assay [4] of 11500 nM. Moreover, the values for the TGI in [4], in [7] and in assay [11] were 10800 nM, > 22000 nM and 13500 nM, respectively. For the same compound, the inhibition entry in [5] and in assay [6] was “Active” in each case. Further, in assay [7], the LC50 (concentration killing 50% of cells) was > 22000 nM. The IC50 in [8] is 470 nM; in assay [9] it was < 7 nM; in assay [10], 660 nM. In addition, in assay [11], the CC50 is > 22000 nM.

Regarding `COc1cccc2c1C(=O)c1c(O)c3c(c(O)c1C2=O)C[C@@](O)(C(=O)CO)C[C@@H]3O[C@H]1C[C@H](N)[C@H](O)[C@H](C)O1` [DOXORUBICIN HYDROCHLORIDE], in assay [4], the concentration for 50% growth inhibition (GI50) is 150 nM and total growth inhibition (TGI) required 180 nM. In assay [7], this compound displayed a GI50 of 90 nM and a TGI of 180 nM. Besides, in assay [11], growth was halved (GI50) at 60 nM, the TGI was 200 nM and the CC50 was found to be 590 nM.

As to `COc1cc2ncnc(Nc3cccc(Cl)c3)c2cc1OC`, the inhibition entry in [1] is “Active”.

In the case of `C/C=C(\C)C(O)C(C)/C=C(C)/C=C/CC(C)/C=C/c1oc(OC)c(CC)c(=O)c1C` (configuration not stated), the inhibition entry in assay [1] and in [6] was “inactive” in each case. Besides, the outcome in assay [2] and in assay [3] was inactive. For the same compound, the values for the GI50 in assay [4], in [7] and in assay [11] were 21500 nM, > 22000 nM and 18600 nM, respectively. Also, the LC50 in assay [4] is > 22000 nM. The TGI in assay [4], in assay [7] and in assay [11] was > 22000 nM each time. Besides, in [7], the LC50 (concentration killing 50% of cells) was > 22000 nM. In [12], the inhibition result is “Active”. Further, in assay [11], the CC50 is > 22000 nM.

As to `C/C=C(\C)C(O[C@@H]1O[C@H](CO)[C@@H](O)[C@H](O)[C@H]1O)C(C)/C=C(C)/C=C/CC(C)/C=C/c1oc(OC)c(C)c(=O)c1C` (some centres not stated), the inhibition result in [1] and in assay [6] was “inactive” each time. Further, the result in assay [2] and in assay [3] was inactive. In addition, the LC50 in assay [4] was determined as 240 nM. Further, the GI50 in assay [7] was 500 nM; in assay [11], 530 nM. This compound had an LC50 (concentration killing 50% of cells) in assay [7] of 1010 nM. The TGI in assay [7] was 690 nM; in assay [11], 760 nM. Also, the IC50 in [8] amounted to 60 nM; in assay [9], 160 nM; in [10], 170 nM. The CC50 in [11] worked out at 1160 nM.

As to `C/C=C(\C)C(O[C@@H]1O[C@H](CO)[C@@H](O)[C@H](O)[C@H]1O)C(C)/C=C(C)/C=C/CC(C)/C=C/c1oc(OC)c(CC)c(=O)c1C` (some centres not stated), in assay [4], growth was halved (GI50) at 380 nM, the LC50 was 4680 nM and the TGI stood at 1230 nM. In assay [7], this compound displayed a GI50 of 240 nM, an LC50 (concentration killing 50% of cells) of 820 nM and a TGI of 430 nM. In assay [11], the GI50 was 280 nM, the TGI is 520 nM and the CC50 was 1080 nM.

One may read the GI50 as the concentration that inhibits growth by half. High values mean lower sensitivity of the cells, low ones greater sensitivity of the cells. Usually LC50 stands for the concentration lethal to half of the exposed cells or organisms. Higher therefore signals a less lethal substance. One may read the TGI as the concentration giving total growth inhibition. Read a low TGI as greater sensitivity of the cells. The IC50 is the point on the concentration scale where inhibition reaches its midpoint.
